Experimental findings from ChEMBL document CHEMBL4382192, “Discovery of a potent dual ALK and EGFR T790M inhibitor” (Eur J Med Chem, 2017) are described below.

For assay [1], the system named is Epidermal growth factor receptor (Homo sapiens), P00533 [UNDEFINED MUTATION]. Nature of the assay: Binding affinity to human partial length EGFR S752-I759del mutant expressed in bacterial expression system assessed as residual binding level at 1 uM by Kinomescan method relative to control. In outline: (§1)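 Kinome-wide selectivity panel run by the KINOMEscan method, with the test compound at a single concentration of 1 μM. Wild-type and mutant kinases were profiled in the same screen.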

In assay [2] the target is Homeodomain-interacting protein kinase 1 (Homo sapiens) (UniProt Q86Z02). The assay can be described thus: Binding affinity to wild-type human partial length HIPK1 (M146 to I555 residues) expressed in mammalian expression system assessed as residual binding level at 1 uM by Kinomescan method relative to control.
Chain of Homeodomain-interacting protein kinase 1 (Homo sapiens) (Q86Z02 whole entry, looked up, the tested form may be a part): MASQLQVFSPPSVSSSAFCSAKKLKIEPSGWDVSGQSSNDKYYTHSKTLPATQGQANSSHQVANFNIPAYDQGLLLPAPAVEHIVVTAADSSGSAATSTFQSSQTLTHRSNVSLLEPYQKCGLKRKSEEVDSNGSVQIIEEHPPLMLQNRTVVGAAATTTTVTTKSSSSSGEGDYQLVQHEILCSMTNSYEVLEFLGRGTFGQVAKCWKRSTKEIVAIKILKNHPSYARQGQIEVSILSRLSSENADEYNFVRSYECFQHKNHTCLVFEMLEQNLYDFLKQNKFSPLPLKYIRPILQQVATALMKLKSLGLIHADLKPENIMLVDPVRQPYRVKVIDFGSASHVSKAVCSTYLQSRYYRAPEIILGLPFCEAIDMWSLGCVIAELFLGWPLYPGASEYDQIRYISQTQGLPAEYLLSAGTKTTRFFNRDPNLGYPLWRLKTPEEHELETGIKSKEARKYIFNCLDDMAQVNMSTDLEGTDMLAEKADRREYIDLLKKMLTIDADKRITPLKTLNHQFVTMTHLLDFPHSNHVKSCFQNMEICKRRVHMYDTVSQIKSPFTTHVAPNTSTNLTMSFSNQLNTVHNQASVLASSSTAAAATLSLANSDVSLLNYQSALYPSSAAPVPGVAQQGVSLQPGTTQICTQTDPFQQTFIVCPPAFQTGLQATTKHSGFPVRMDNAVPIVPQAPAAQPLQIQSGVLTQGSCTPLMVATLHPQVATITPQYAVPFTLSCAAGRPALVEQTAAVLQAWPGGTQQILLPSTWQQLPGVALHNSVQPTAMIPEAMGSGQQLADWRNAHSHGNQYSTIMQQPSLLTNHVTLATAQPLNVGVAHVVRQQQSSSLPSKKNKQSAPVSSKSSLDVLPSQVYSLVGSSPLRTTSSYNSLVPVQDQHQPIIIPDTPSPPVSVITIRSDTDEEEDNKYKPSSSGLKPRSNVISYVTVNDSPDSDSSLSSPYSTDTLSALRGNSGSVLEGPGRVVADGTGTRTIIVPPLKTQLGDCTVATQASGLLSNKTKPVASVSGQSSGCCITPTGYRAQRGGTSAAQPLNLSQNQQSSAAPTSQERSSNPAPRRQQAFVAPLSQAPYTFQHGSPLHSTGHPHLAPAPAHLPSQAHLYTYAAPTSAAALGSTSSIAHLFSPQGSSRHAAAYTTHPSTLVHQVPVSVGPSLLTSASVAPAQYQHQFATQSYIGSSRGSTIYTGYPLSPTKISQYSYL
The target in assay [3] is Receptor tyrosine-protein kinase erbB-2 (Homo sapiens, UniProt P04626). The assay can be described thus: Binding affinity to wild-type human partial length ERBB2 (K646 to V1225 residues) expressed in mammalian expression system assessed as residual binding level at 1 uM by Kinomescan method relative to control.
Chain of Receptor tyrosine-protein kinase erbB-2 (P04626 whole entry, the tested form may be a part): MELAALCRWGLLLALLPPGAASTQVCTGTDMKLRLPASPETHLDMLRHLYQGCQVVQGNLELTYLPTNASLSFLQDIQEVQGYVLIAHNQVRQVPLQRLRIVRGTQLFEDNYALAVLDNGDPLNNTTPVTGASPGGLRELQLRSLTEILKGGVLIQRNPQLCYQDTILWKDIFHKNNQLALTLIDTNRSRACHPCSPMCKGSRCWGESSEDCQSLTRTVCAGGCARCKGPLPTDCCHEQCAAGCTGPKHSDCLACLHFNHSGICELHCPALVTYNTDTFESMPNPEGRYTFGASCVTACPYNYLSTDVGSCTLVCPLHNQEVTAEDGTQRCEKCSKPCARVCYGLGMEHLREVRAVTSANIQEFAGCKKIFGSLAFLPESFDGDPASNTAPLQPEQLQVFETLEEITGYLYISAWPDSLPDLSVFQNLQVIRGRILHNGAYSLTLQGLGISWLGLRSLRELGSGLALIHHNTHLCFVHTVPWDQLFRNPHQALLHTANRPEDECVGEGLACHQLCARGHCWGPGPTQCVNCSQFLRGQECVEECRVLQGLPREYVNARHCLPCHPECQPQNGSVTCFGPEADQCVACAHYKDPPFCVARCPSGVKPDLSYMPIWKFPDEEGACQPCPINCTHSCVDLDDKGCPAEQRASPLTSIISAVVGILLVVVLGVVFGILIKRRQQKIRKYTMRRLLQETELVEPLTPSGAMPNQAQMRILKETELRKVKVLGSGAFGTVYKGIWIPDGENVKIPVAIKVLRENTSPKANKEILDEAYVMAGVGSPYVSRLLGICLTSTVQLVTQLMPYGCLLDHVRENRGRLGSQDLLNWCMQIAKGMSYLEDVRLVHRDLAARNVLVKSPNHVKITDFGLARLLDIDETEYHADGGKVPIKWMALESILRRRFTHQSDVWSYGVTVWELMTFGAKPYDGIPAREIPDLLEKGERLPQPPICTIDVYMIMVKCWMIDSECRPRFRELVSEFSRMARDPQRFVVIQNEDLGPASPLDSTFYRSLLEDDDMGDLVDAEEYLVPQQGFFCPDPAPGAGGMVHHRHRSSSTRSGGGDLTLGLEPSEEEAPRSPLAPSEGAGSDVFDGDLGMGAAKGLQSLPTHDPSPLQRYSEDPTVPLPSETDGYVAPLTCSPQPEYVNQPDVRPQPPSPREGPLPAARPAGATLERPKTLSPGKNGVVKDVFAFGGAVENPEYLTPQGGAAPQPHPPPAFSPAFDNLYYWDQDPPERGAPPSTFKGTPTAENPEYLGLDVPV
The target in assay [4] is Dual specificity mitogen-activated protein kinase kinase 6 (Homo sapiens) (UniProt P52564). Nature of the assay: Binding affinity to wild-type human partial length MEK6 (K36 to D334 residues) expressed in bacterial expression system assessed as residual binding level at 1 uM by Kinomescan method relative to control.
Chain of Dual specificity mitogen-activated protein kinase kinase 6 (Homo sapiens) (P52564 whole entry, the tested form may be a part): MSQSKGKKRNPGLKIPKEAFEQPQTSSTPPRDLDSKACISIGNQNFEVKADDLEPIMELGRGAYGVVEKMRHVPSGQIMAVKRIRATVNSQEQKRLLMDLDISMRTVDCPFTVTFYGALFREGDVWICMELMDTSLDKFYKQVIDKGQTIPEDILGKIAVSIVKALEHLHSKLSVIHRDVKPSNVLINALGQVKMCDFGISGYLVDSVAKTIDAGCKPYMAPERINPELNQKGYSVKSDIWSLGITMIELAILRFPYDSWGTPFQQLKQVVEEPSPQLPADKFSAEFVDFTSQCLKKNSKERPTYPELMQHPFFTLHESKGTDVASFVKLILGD
Assay [5] relates to Receptor-type tyrosine-protein kinase FLT3 (Homo sapiens), P36888 [R834Q]. The assay can be described thus: Binding affinity to human partial length FLT3 R834Q mutant (V592 to Y969 residues) expressed in mammalian expression system assessed as residual binding level at 1 uM by Kinomescan method relative to control. In outline: as §1
For assay [6], the system named is Tyrosine-protein kinase ABL1 (Homo sapiens), P00519 [T315I]. Nature of the assay: Binding affinity to human non-phosphorylated ABL1 T315I mutant (S229 to K512 residues) expressed in mammalian expression system assessed as residual binding level at 1 uM by Kinomescan method relative to control. In outline:
as §1

In assay [7] the target is Serine/threonine-protein kinase WNK2 (Homo sapiens) (UniProt Q9Y3S1). Nature of the assay: Binding affinity to wild-type human partial length WNK2 (V47 to D482 residues) expressed in mammalian expression system assessed as residual binding level at 1 uM by Kinomescan method relative to control.
Assay [8] addresses Calcium/calmodulin-dependent protein kinase type II subunit gamma (Homo sapiens) (UniProt Q13555). The assay can be described thus: Binding affinity to wild-type human partial length CAMK2G (R9 to A303 residues) expressed in bacterial expression system assessed as residual binding level at 1 uM by Kinomescan method relative to control.
Assay [9] deals with Insulin-like growth factor 1 receptor (Homo sapiens) (UniProt P08069). Nature of the assay: Binding affinity to wild-type human partial length IGF1R (L972 to D1294 residues) expressed in bacterial expression system assessed as residual binding level at 1 uM by Kinomescan method relative to control.
Chain of Insulin-like growth factor 1 receptor (Homo sapiens) (P08069 31-736 limits assumed): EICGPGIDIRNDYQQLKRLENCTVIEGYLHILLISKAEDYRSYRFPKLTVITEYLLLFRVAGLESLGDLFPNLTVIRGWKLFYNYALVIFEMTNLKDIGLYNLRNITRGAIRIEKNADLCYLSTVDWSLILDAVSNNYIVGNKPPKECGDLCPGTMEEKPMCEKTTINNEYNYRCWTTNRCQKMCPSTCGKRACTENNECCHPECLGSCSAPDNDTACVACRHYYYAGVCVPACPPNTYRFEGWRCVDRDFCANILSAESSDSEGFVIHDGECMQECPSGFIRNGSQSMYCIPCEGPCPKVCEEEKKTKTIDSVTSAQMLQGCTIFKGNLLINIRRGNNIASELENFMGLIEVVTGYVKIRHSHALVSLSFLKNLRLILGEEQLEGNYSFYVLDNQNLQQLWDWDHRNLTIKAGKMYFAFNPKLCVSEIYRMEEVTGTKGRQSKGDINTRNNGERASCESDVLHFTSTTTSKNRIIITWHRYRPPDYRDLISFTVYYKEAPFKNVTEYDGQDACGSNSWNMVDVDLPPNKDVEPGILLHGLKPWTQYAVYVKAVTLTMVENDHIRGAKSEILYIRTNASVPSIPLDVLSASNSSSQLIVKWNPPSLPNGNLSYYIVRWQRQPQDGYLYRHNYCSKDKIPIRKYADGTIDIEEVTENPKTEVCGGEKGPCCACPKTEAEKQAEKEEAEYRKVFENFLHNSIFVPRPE
Chain of Insulin-like growth factor 1 receptor (Homo sapiens) (P08069 741-1367 limits assumed): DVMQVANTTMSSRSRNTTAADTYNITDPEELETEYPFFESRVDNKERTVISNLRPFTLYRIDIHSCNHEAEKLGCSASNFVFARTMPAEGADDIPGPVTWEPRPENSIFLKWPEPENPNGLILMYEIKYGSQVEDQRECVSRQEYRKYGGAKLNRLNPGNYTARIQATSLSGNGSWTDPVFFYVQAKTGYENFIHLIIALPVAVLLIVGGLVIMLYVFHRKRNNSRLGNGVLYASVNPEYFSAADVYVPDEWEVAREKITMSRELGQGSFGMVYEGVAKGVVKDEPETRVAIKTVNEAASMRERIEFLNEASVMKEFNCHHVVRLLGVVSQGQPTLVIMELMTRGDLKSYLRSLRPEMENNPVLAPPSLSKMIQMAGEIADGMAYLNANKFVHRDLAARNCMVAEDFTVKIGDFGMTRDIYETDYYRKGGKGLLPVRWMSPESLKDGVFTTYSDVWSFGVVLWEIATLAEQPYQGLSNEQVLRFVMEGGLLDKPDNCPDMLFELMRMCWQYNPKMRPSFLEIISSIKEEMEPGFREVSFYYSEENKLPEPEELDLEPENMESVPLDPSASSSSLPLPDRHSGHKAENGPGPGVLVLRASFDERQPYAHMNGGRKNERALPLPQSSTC
The target of assay [10] is Serine/threonine-protein kinase 17A (Homo sapiens) (UniProt Q9UEE5). The assay can be described thus: Binding affinity to wild-type human partial length DRAK1 (R32 to E363 residues) expressed in bacterial expression system assessed as residual binding level at 1 uM by Kinomescan method relative to control.
Chain of Serine/threonine-protein kinase 17A (Homo sapiens) (Q9UEE5 whole entry, the tested form may be a part): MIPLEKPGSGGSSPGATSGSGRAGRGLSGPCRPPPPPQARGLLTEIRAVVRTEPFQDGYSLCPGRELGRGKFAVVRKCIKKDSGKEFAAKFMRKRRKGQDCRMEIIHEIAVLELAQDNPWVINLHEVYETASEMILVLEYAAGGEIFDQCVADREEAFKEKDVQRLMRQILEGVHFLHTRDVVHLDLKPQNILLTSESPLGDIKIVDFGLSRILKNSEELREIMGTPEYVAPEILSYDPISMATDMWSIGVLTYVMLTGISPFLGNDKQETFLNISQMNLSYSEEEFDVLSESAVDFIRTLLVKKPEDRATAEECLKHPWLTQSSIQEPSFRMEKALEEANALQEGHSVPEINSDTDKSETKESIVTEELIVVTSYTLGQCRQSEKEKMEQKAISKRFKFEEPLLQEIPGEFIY
For assay [11], the target named is Dual specificity mitogen-activated protein kinase kinase 4 (Homo sapiens) (UniProt P45985). Nature of the assay: Binding affinity to wild-type human partial length MEK4 (S84 to D399 residues) expressed in mammalian expression system assessed as residual binding level at 1 uM by Kinomescan method relative to control.
For assay [12], the target named is Mitogen-activated protein kinase kinase kinase 7 (Homo sapiens) (UniProt O43318). Nature of the assay: Binding affinity to wild-type human partial length TAK1 (M1 to Q303 residues) expressed in mammalian expression system assessed as residual binding level at 1 uM by Kinomescan method relative to control.
The target in assay [13] is Ribosomal protein S6 kinase alpha-3 (Homo sapiens) (UniProt P51812). Nature of the assay: Binding affinity to wild-type human partial length C-terminal RSK2 kinase domain 2 (V402 to S715 residues) expressed in mammalian expression system assessed as residual binding level at 1 uM by Kinomescan method relative to control.
For assay [14], the target named is Serine/threonine-protein kinase STK11 (Homo sapiens) (UniProt Q15831). The assay can be described thus: Binding affinity to wild-type human full length LKB1 (M1 to Q433 residues) expressed in bacterial expression system assessed as residual binding level at 1 uM by Kinomescan method relative to control. The method in brief: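 Single-point kinome-wide KINOMEscan binding panel, test compound at 1 μM, run by the provider's standard protocol.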
Chain of Serine/threonine-protein kinase STK11 (Homo sapiens) (Q15831 whole entry, the tested form may be a part): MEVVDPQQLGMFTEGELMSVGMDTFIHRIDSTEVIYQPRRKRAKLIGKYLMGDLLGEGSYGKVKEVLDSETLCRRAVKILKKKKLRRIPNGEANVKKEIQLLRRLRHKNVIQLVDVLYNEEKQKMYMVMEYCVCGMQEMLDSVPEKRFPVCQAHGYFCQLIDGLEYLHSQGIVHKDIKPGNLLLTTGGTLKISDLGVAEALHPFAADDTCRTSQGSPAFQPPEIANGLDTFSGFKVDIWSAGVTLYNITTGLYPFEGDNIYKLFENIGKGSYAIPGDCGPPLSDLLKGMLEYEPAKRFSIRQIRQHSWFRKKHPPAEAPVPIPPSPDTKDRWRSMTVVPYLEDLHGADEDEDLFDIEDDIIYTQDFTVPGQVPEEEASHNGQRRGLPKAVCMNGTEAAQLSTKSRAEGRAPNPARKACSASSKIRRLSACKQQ

Assay [15] concerns the target Tyrosine-protein kinase receptor Tie-1 (Homo sapiens) (UniProt P35590). Nature of the assay: Binding affinity to wild-type human partial length TIE1 (T819 to A1138 residues) expressed in bacterial expression system assessed as residual binding level at 1 uM by Kinomescan method relative to control.
Assay [16] concerns Phosphatidylinositol 4,5-bisphosphate 3-kinase catalytic subunit alpha isoform (Homo sapiens), P42336 [H1047L]. The assay can be described thus: Binding affinity to human partial length PIK3CA H1047L mutant (R108 to N1068 residues) expressed in mammalian expression system assessed as residual binding level at 1 uM by Kinomescan method relative to control.
Assay [17] addresses Serine/threonine-protein kinase Nek2 (Homo sapiens) (UniProt P51955). Nature of the assay: Binding affinity to wild-type human partial length NEK2 (M1 to K309 residues) expressed in bacterial expression system assessed as residual binding level at 1 uM by Kinomescan method relative to control.
For assay [18], the target named is Phosphatidylinositol 4,5-bisphosphate 3-kinase catalytic subunit delta isoform (Homo sapiens) (UniProt O00329). The assay can be described thus: Binding affinity to wild-type human partial length PIK3CD (R108 to Q1044 residues) expressed in mammalian expression system assessed as residual binding level at 1 uM by Kinomescan method relative to control.
The target in assay [19] is Casein kinase I isoform gamma-1 (Homo sapiens) (UniProt Q9HCP0). The assay can be described thus: Binding affinity to wild-type human partial length CSNK1G1 (T15 to S353 residues) expressed in bacterial expression system assessed as residual binding level at 1 uM by Kinomescan method relative to control.
Assay [20] addresses Tyrosine-protein kinase BTK (Homo sapiens) (UniProt Q06187). The assay can be described thus: Binding affinity to wild-type human full length BTK (M1 to S659 residues) expressed in mammalian expression system assessed as residual binding level at 1 uM by Kinomescan method relative to control.
The target in assay [21] is Mitogen-activated protein kinase kinase kinase 6 (Homo sapiens) (UniProt O95382). The assay can be described thus: Binding affinity to wild-type human partial length ASK2 (M278 to R972 residues) expressed in mammalian expression system assessed as residual binding level at 1 uM by Kinomescan method relative to control.
For assay [22], the target named is SRSF protein kinase 3 (Homo sapiens) (UniProt Q9UPE1). The assay can be described thus: Binding affinity to wild-type human partial length SRPK3 (P41 to P567 residues) expressed in bacterial expression system assessed as residual binding level at 1 uM by Kinomescan method relative to control.
In assay [23] the target is Serine/threonine-protein kinase PLK3 (Homo sapiens) (UniProt Q9H4B4). The assay can be described thus: Binding affinity to wild-type human partial length PLK3 (A42 to L334 residues) expressed in mammalian expression system assessed as residual binding level at 1 uM by Kinomescan method relative to control.

As for `C=CC(=O)Nc1cc(Nc2ncc(Cl)c(Nc3ccccc3S(=O)(=O)C(C)C)n2)c(OC)cc1N(C)CCN(C)C`, the Activity worked out at 2.4% in assay [1]; 57% in assay [2]; 0% in assay [3]; 66% in assay [4]; 26% in [5]; 0.9% in assay [6]. Further, the Activity in assay [7] is 66%; in assay [8], 26%; in [9], 0.55%; in assay [10], 83%; in [11], 100%; in [12], 35%. The Activity in [13] was 75%; in assay [14], 88%; in [15] it was 8.8%; in assay [16], 86%; in assay [17], 83%; in assay [18] it was 75%. Moreover, the Activity came to 74% in assay [19]; 0% in assay [20]; 21% in assay [21]; 77% in assay [22]; 60% in assay [23].
